Data published in article PMC4655421 (ACS Chemical Biology, 2015).
Where “and” joins values, the source holds several entries; their conditions need not be identical. Equal values may be shown once.

Tests used:
[1] = biological target: RpMatB K488A; conditions: read-out: Kd for ATP; unlabeled RpMatB K488A; cited from earlier work
[2] = tested on: ATeam; conditions: ATeam biosensor; cited from earlier work
[3] = biological target: T1, Rho-MatB (Rhodopseudomonas palustris, UniProt Q6ND88, C106A/K488A/Q457C/R286C); experiment: Fluorescence titration of nucleotides to Rho-MatB; type: binding
T1 sequence (Q6ND88 1-503 C106A/R286C/Q457C/K488A): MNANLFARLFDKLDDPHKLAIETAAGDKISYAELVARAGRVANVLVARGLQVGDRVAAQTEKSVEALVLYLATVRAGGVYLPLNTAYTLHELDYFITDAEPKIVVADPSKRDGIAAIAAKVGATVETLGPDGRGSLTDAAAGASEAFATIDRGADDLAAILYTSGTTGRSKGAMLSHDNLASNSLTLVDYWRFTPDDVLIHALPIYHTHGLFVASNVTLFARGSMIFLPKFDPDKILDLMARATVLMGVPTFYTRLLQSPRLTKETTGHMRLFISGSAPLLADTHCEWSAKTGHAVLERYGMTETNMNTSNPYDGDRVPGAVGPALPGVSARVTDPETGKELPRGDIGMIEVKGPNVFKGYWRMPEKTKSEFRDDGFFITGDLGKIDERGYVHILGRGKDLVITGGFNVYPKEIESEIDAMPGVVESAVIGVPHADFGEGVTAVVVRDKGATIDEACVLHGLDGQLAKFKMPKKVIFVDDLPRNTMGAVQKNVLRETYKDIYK

[4] = biological target: T1, Rho-MatB; experiment: Stopped-flow association and dissociation kinetics of Rho-MatB and ATP; type: binding; conditions: 25 °C
Method in brief: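 Stopped-flow fluorescence at 25 °C in Hepes pH 7.0, NaCl, MgCl2, BSA buffer. In one format, a range of sensor concentrations in 10-fold excess over ATP gave single-exponential traces, with at least three traces averaged at 1.3 and 2.5 μM. In the other, 0.25 μM sensor was mixed with excess ATP, giving biphasic traces. kobs (fast phase) was plotted against the excess reactant; linear-regression slope gave association and intercept gave dissociation.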

[5] = biological target: T1, Rho-MatB; experiment: ATP titration of Rho-MatB in the presence of other nucleotides; type: binding; conditions: for fluorescence ratio of ATP titration: 1 μM Rho-MatB titrated with ATP in presence of 100 μM of the named nucleotide
Method in brief: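 ATP was titrated into 1 μM labelled sensor, alone or with 100 μM ADP, dATP, ATPγS or AMP-PNP. Buffer was Hepes pH 7.0 / NaCl / MgCl2 / BSA, with excitation at 553 nm and emission at 571 nm. Dilution-corrected data were fitted to a quadratic binding equation to give the apparent Kd for ATP and the fluorescence ratio.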

[6] = biological target: T1, Rho-MatB; experiment: Fluorescence of Rho-MatB with various ligands; type: binding; conditions: in words
[7] = biological target: pyruvate kinase (Oryctolagus cuniculus, UniProt P11974); experiment: Steady-state ATP production by pyruvate kinase monitored by Rho-MatB; type: biochemical, rabbit
[8] = 0.25 μM Rho-MatB, ATP in large excess
[9] = Rho-MatB in 10-fold excess over ATP

Sequence of pyruvate kinase (P11974 whole entry): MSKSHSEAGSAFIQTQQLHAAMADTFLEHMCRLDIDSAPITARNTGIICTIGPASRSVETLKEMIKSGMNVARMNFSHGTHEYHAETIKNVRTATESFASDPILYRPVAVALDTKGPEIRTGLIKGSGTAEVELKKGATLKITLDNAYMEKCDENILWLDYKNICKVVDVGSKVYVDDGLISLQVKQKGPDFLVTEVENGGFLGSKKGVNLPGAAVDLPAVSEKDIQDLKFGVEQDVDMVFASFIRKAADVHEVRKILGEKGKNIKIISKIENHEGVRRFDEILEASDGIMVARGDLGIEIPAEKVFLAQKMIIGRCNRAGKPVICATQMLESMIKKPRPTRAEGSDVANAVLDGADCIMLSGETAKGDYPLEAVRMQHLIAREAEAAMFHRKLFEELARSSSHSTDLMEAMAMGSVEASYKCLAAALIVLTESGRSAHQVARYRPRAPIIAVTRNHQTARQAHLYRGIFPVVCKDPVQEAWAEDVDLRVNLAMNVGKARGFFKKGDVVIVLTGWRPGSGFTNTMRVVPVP

In the case of Nc1ncnc2c1ncn2[C@@H]1O[C@H](COP(=O)(O)OP(=O)(O)OP(=O)(O)O)[C@@H](O)[C@H]1O [ATP], the Kd [1] is listed as 310 nM, the “higher affinity for ATP than ADP” value [2] is listed as 30 fold and the “higher affinity for ATP than ADP” value ([3]; Rho-MatB) is listed as 67 fold. For the same compound, the “increase in fluorescence intensity on ATP binding” value ([3]; excitation 553 nm, emission 575 nm, 1 μM Rho-MatB) was 3.7 fold, the “association rate constant (fast phase)” value [4, 8] was 1.83 ± 0.02 μM^–1 s^–1 and 1.8 μM^–1 s^–1 and the “intercept (dissociation rate constant, fast phase)” value [4, 8] was 8.15 ± 0.17 s^–1 and 8.2 s^–1. For the same compound, the association rate constant [4, 9] was 0.72 μM^–1 s^–1 and the “intercept (dissociation rate constant)” value [4, 9] was 8.0 s^–1 and 7.95 ± 0.18 s^–1.
With Nc1ncnc2c1ncn2[C@@H]1O[C@H](COP(=O)(O)OP(=O)(O)NP(=O)(O)O)[C@@H](O)[C@H]1O [AMP-PNP, adenosine 5′-(β,γ-imido)triphosphate] the “fluorescence ratio of ATP titration” value [5] was 2.4.
With Nc1nc2c(ncn2[C@@H]2O[C@H](COP(=O)(O)OP(=O)(O)O)[C@@H](O)[C@H]2O)c(=O)[nH]1 [GDP] the “effect on the fluorescence of Rho-MatB” value [6] was “did not significantly affect the fluorescence”.
For Nc1ncnc2c1ncn2[C@@H]1O[C@H](COP(=O)(O)OP(=O)(O)O)[C@@H](O)[C@H]1O [ADP], the “fluorescence ratio of ATP titration” value [5] was 3.0.
With C=C(OP(=O)(O)O)C(=O)O [phosphoenolpyruvate] the average specific activity [7] was 0.76 μM s^–1 U^–1 mL and 0.76 ± 0.02 μM s^–1 U^–1 mL and the “average Vmax” value ([7]; n = 5) was 0.0190 ± 0.0004 μM s^–1.
In the case of Nc1nc2c(ncn2[C@@H]2O[C@H](COP(=O)(O)OP(=O)(O)OP(=O)(O)O)[C@@H](O)[C@H]2O)c(=O)[nH]1 [GTP], the “effect on the fluorescence of Rho-MatB” value [6] is reported as “did not significantly affect the fluorescence”.
With O=C(O)CC(=O)O [malonate] the “effect on the MgATP-induced fluorescence increase” value [6] was “did not inhibit” and the “effect on the fluorescence of Rho-MatB” value [6] was “no effect”.
For Nc1ncnc2c1ncn2[C@@H]1O[C@H](CO[P@](=O)(O)O[P@](=O)(O)O[P@@](=O)(O)S)[C@@H](O)[C@H]1O [ATPγS, adenosine 5′-(γ-thio)triphosphate], the Kd [3] was 16.2 ± 0.8 µM, the “fluorescence ratio of ATP titration” value [5] was 1.9 and the “increase of apparent Kd for ATP” value ([5]; fixed concentration of the named nucleotide) was ~5 fold.
In the case of CC(C)(COP(=O)(O)OP(=O)(O)OC[C@H]1O[C@@H](n2cnc3c(N)ncnc32)[C@H](O)[C@@H]1OP(=O)(O)O)[C@@H](O)C(=O)NCCC(=O)NCCS [coenzyme A], the “effect on the MgATP-induced fluorescence increase” value [6] is reported as “did not inhibit” and the “effect on the fluorescence of Rho-MatB” value [6] is reported as “no effect”.
In the case of Nc1ncnc2c1ncn2[C@@H]1O[C@H](COP(=O)(O)O)[C@@H](O)[C@H]1O [AMP], the “effect on the fluorescence of Rho-MatB” value [6] is reported as “did not significantly affect the fluorescence”.
With Nc1ncnc2c1ncn2[C@H]1C[C@H](O)[C@@H](COP(=O)(O)OP(=O)(O)OP(=O)(O)O)O1 [dATP] the “fluorescence ratio of ATP titration” value [5] was 2.3.
